# Assay results reported in ChEMBL document CHEMBL1147379, “Antineoplastic agents, 256. Cell growth inhibitory isocarbostyrils from Hymenocallis” (1993).
# Key:
# Format in all cases: functional
# SK-OV-3 = assay: Growth inhibition of human SKOV3 cells; details: read-out: pTGI (converted)
# Procedure, shortened: (§1)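 NCI 60-human-tumour-cell-line primary in vitro screen. Each compound was tested eight separate times across three concentration ranges with upper limits of 10⁻⁴, 10⁻⁵ and 10⁻⁶ M. Each range used five 10-fold dilutions. GI₅₀, TGI and LC₅₀ were calculated from the concentration-response curves for each cell line, and averaged mean-graph values were constructed from them.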
# KM-20L2 = assay: Growth inhibition of human KM20L2 cells; procedure, shortened: as §1
# SK-MEL-2 = assay: Growth inhibition of human SK-MEL-2 cells; procedure, shortened: as §1
# OVCAR-4 = assay: Growth inhibition of human OVCAR4 cells; procedure, shortened: as §1
# RPMI-8226 = assay: Growth inhibition of human RPMI8226 cells; procedure, shortened: as §1
# EKVX = assay: Growth inhibition of human EKVX cells; procedure, shortened: as §1
# U-251 = assay: Growth inhibition of human U251 cells
# Procedure, shortened: (§2)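 NCI 60-human-tumour-line in vitro primary screen. Each compound tested eight separate times over three concentration ranges (upper limits 10⁻⁴, 10⁻⁵ and 10⁻⁶ M), each range as five 10-fold dilutions. GI₅₀ (also TGI and LC₅₀) derived from the concentration-response curves, reported as averaged values per cell line (negative log₁₀).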
# OVCAR-3 = assay: Growth inhibition of human OVCAR-3 cells; procedure, shortened: as §1
# LOX IMVI = assay: Growth inhibition of human LOXIMVI cells; procedure, shortened: as §1
# [1] = Growth inhibition of human LXFL529 cells; procedure, shortened: as §1
# CAKI-1 = assay: Growth inhibition of human Caki1 cells; procedure, shortened: as §1
# M14 = assay: Growth inhibition of human M14 cells; procedure, shortened: as §1
# HCT-116 = assay: Growth inhibition of human HCT116 cells; procedure, shortened: as §1
# CCRF-CEM = assay: Growth inhibition of human CCRF-CEM cells; procedure, shortened: as §1
# SN12C = assay: Growth inhibition of human SN12C cells; procedure, shortened: as §1
# OVCAR-5 = assay: Growth inhibition of human OVCAR5 cells; procedure, shortened: as §1
# Malme-3M = assay: Growth inhibition of human MALME-3M cells; procedure, shortened: as §1
# SF-268 = assay: Growth inhibition of human SF268 cells; procedure, shortened: as §1
# DMS-114 = assay: Growth inhibition of human DMS114 cells; procedure, shortened: as §1
# SF-539 = assay: Growth inhibition of human SF539 cells; procedure, shortened: as §1
# HOP-62 = assay: Growth inhibition of human HOP62 cells; procedure, shortened: as §1
# NCI-H322M = assay: Growth inhibition of human NCI-H322M cells; procedure, shortened: as §1
# HCC 2998 = assay: Growth inhibition of human HCC2998 cells; procedure, shortened: as §1
# IGROV-1 = assay: Growth inhibition of human IGROV1 cells; procedure, shortened: as §1
# UACC-62 = assay: Growth inhibition of human UACC62 cells; procedure, shortened: as §2
# DMS-273 = assay: Growth inhibition of human DMS273 cells; procedure, shortened: as §1
# P388 = assay: Growth inhibition of mouse P388 cells; details: read-out: ED50 (the source's name)
# HOP-92 = assay: Growth inhibition of human HOP92 cells; procedure, shortened: as §1
# SK-MEL-28 = assay: Growth inhibition of human SK-MEL-28 cells; procedure, shortened: as §1
# SW-620 = assay: Growth inhibition of human SW620 cells; procedure, shortened: as §2
# NCI-H226 = assay: Growth inhibition of human NCI-H226 cells; procedure, shortened: as §1
# [2] = read-out: pLC50 (the source's name) (converted)
structure (smiles),measurement,setting,value
O=C1N[C@H]2[C@H](O)[C@H](O)[C@@H](O)C[C@@H]2c2cc3c(cc21)OCO3,TGI,SK-OV-3,1100 nM
same,GI50,KM-20L2,51.3 nM
same,CC50,KM-20L2; [2],66100 nM
same,TGI,KM-20L2; read-out: pTGI (converted),912 nM
same,GI50,SK-MEL-2,38 nM
same,CC50,SK-MEL-2; [2],5500 nM
same,TGI,SK-MEL-2; read-out: pTGI (converted),331 nM
same,GI50,OVCAR-4,36.3 nM
same,CC50,OVCAR-4; [2],17000 nM
same,TGI,OVCAR-4; read-out: pTGI (converted),427 nM
same,GI50,RPMI-8226,95.5 nM
same,CC50,RPMI-8226; [2],> 100000 nM
same,TGI,RPMI-8226; read-out: pTGI (converted),776 nM
same,GI50,EKVX,331 nM
same,CC50,EKVX; [2],81300 nM
same,TGI,EKVX; read-out: pTGI (converted),3720 nM
same,GI50,U-251,47.9 nM
same,CC50,U-251; [2],37200 nM
same,TGI,U-251; read-out: pTGI (converted),1290 nM
same,GI50,OVCAR-3,83.2 nM
same,CC50,OVCAR-3; [2],45700 nM
same,TGI,OVCAR-3; read-out: pTGI (converted),501 nM
same,GI50,LOX IMVI,33.1 nM
same,CC50,LOX IMVI; [2],708 nM
same,TGI,LOX IMVI; read-out: pTGI (converted),158 nM
same,GI50,[1]; LXFL 529,46.8 nM
same,CC50,"[1]; LXFL 529, read-out: pLC50 (the source's name) (converted)",26900 nM
same,TGI,"[1]; LXFL 529, read-out: pTGI (converted)",708 nM
same,GI50,CAKI-1,191 nM
same,CC50,CAKI-1; [2],> 100000 nM
same,TGI,CAKI-1; read-out: pTGI (converted),1410 nM
same,GI50,M14,64.6 nM
same,CC50,M14; [2],1700 nM
same,TGI,M14; read-out: pTGI (converted),347 nM
same,GI50,HCT-116,33.1 nM
same,CC50,HCT-116; [2],24000 nM
same,TGI,HCT-116; read-out: pTGI (converted),398 nM
same,GI50,CCRF-CEM,34.7 nM
same,CC50,CCRF-CEM; [2],> 100000 nM
same,TGI,CCRF-CEM; read-out: pTGI (converted),525 nM
same,GI50,SN12C,141 nM
same,CC50,SN12C; [2],18200 nM
same,TGI,SN12C; read-out: pTGI (converted),1820 nM
same,GI50,OVCAR-5,324 nM
same,CC50,OVCAR-5; [2],> 100000 nM
same,TGI,OVCAR-5; read-out: pTGI (converted),2400 nM
same,GI50,Malme-3M,75.9 nM
same,CC50,Malme-3M; [2],8510 nM
same,TGI,Malme-3M; read-out: pTGI (converted),417 nM
same,GI50,SF-268,70.8 nM
same,CC50,SF-268; [2],63100 nM
same,TGI,SF-268; read-out: pTGI (converted),1510 nM
same,GI50,DMS-114,50.1 nM
same,CC50,DMS-114; [2],14100 nM
same,TGI,DMS-114; read-out: pTGI (converted),513 nM
same,GI50,SF-539,60.3 nM
same,CC50,SF-539; [2],1410 nM
same,TGI,SF-539; read-out: pTGI (converted),282 nM
same,GI50,HOP-62,64.6 nM
same,CC50,HOP-62; [2],10000 nM
same,TGI,HOP-62; read-out: pTGI (converted),501 nM
same,GI50,NCI-H322M,70.8 nM
same,CC50,NCI-H322M; [2],57500 nM
same,TGI,NCI-H322M; read-out: pTGI (converted),708 nM
same,GI50,HCC 2998,77.6 nM
same,CC50,HCC 2998; [2],15800 nM
same,TGI,HCC 2998; read-out: pTGI (converted),813 nM
same,GI50,IGROV-1,141 nM
same,CC50,IGROV-1; [2],67600 nM
same,TGI,IGROV-1; read-out: pTGI (converted),1100 nM
same,GI50,UACC-62,100 nM
same,CC50,UACC-62; [2],11000 nM
same,TGI,UACC-62; read-out: pTGI (converted),562 nM
same,GI50,DMS-273,61.7 nM
same,CC50,DMS-273; [2],12000 nM
same,TGI,DMS-273; read-out: pTGI (converted),603 nM
same,EC50,P388,0.02 µg/mL
same,GI50,HOP-92,75.9 nM
same,CC50,HOP-92; [2],> 100000 nM
same,TGI,HOP-92; read-out: pTGI (converted),741 nM
same,GI50,SK-MEL-28,81.3 nM
same,CC50,SK-MEL-28; [2],44700 nM
same,TGI,SK-MEL-28; read-out: pTGI (converted),646 nM
same,GI50,SW-620,64.6 nM
same,CC50,SW-620; [2],> 100000 nM
same,TGI,SW-620; read-out: pTGI (converted),2400 nM
same,GI50,NCI-H226,151 nM
same,CC50,NCI-H226; [2],8710 nM
same,TGI,NCI-H226; read-out: pTGI (converted),759 nM
